For 1 compound, K bind results are on record in ChEMBL document CHEMBL1123570, “Potent vasopressin antagonists modified at the carboxy-terminal tripeptide tail” (J Med Chem, 1987).

Bridge positions count the residues as written; N and C are the ends. Square brackets hold non-standard residues; d marks the D form. Peptide text beside a SMILES is read from it. Mpa = O=C(O)CCS

The test deals with Vasopressin V2 receptor (Sus scrofa) (UniProt P32307). Put plainly: Affinity towards vasopressin receptor in porcine renal medullary membrane using [3H]LVP. Type of test: cell membranes. To be noted: Renal medulla. The essentials:
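Pig kidney medullary membrane preparation; displacement of [³H]LVP binding. IC50 taken as the ligand concentration giving 50% inhibition of binding; Kbind calculated by the competitive-inhibition equation Kbind = IC50/(1 + L/KD), with KD the dissociation constant of [³H]LVP.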

Sequence of Vasopressin V2 receptor (Sus scrofa) (P32307 whole entry): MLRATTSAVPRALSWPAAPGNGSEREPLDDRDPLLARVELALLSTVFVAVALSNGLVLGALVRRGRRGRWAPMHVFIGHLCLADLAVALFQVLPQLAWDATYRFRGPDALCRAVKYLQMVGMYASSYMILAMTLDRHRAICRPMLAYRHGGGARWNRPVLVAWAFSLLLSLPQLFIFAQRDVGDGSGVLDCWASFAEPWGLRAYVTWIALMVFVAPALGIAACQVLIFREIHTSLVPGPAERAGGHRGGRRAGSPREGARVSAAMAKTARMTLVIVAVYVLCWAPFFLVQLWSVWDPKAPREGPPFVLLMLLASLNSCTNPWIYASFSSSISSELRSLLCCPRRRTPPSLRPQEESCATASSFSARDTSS

For `CC(C)[C@@H]1NC(=O)[C@H](Cc2ccccc2)NC(=O)[C@H](Cc2ccc(O)cc2)NC(=O)CCSSC[C@@H](C(=O)N[C@@H](CCCN=C(N)N)C(=O)N[C@@H](CCCN=C(N)N)C(N)=O)NC(=O)[C@H](CC(N)=O)NC1=O` ([Mpa]YFVNCRR-NH2; disulfide 1-6), the K bind was more than 1000 nM.
